Assays:
[1] = biological target: T1, Short transient receptor potential channel 4 (Mus musculus) (UniProt Q9QUQ5); assay: Inhibition of mouse TRPC4beta expressed in HEK293 cells co-expressing MOR assessed as decrease in DAMGO-evoked membrane depolarization at 22 uM preincubated for 2 mins followed by DAMGO addition measured for 2.5 mins by FLIPR membrane potential dye-based fluorescence assay relative to control; format: cell-based
T1 sequence (whole entry): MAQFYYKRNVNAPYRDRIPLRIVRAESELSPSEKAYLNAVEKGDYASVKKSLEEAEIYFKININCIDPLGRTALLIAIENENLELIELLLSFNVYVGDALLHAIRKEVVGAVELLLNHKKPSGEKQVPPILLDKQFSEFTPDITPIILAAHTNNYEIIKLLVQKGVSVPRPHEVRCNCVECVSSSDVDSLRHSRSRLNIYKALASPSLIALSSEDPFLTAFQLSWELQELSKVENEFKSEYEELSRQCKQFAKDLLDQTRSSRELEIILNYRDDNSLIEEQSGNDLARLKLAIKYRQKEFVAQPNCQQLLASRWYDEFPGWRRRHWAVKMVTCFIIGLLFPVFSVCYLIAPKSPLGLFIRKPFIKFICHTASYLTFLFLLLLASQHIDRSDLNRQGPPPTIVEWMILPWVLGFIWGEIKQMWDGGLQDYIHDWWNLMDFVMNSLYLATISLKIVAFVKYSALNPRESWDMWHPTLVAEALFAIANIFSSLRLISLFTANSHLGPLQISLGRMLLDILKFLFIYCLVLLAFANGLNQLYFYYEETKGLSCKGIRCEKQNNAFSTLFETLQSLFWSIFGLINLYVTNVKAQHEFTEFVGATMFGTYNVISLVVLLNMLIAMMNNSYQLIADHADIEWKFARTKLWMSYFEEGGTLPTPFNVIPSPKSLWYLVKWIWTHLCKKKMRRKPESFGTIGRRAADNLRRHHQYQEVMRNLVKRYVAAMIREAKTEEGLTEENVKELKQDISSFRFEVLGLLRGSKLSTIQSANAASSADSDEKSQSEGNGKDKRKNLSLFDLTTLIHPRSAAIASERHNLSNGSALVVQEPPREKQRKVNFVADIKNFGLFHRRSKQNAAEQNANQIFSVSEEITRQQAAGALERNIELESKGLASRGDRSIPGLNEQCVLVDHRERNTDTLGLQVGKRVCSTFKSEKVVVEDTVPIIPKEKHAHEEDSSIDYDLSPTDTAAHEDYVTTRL
Procedure, shortened: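 Same TRP panel as for the stimulation tests, with FMP dye for TRPC4 and M5 and Fluo8-AM for TRPA1, V1 and M8. Compound applied for 2 min before the channel agonist (TRPC4: 1 μM DAMGO). Inhibition of the agonist response measured on a FlexStation at 32 °C.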

[2] = biological target: T2, Short transient receptor potential channel 6 (Mus musculus, UniProt Q61143); assay: Agonist activity at mouse TRPC6 expressed in HEK293 cells co-expressing Gq11-PLCbeta fused M5 receptor assessed as peak current changes at +80 mV by whole cell patch-clamp method; format: cell-based
T2 sequence (Q61143 whole entry): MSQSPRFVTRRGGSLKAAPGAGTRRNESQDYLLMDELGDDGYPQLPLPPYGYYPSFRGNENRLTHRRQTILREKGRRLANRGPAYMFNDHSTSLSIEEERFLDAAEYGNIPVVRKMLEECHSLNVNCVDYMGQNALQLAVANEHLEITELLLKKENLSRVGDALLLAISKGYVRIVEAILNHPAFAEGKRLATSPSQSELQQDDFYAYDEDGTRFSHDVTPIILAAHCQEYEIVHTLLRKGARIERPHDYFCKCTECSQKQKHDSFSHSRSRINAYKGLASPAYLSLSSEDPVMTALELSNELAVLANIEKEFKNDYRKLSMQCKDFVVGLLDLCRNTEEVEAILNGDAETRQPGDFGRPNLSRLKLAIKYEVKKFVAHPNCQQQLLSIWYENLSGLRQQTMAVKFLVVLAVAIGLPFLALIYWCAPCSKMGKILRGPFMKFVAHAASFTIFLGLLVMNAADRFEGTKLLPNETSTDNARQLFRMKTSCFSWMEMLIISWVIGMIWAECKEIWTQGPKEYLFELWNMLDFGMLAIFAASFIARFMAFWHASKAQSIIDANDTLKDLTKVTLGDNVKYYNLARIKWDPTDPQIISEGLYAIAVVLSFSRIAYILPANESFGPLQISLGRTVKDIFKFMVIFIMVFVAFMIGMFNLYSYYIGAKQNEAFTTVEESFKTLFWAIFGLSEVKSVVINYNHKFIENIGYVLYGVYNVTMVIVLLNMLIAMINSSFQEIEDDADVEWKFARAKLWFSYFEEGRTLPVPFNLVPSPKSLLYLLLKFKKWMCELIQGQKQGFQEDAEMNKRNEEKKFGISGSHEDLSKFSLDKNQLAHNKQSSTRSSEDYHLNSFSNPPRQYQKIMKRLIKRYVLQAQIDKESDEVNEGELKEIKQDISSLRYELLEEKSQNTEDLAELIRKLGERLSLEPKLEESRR
Procedure, shortened: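 Whole-cell patch clamp of TRPC6/M5 HEK293 cells. Pipette solution: 110 CsCl, 10 BAPTA, 4.77 CaCl2 (400 nM free Ca2+), pH 7.2. Bath at 0.1 mM Ca2+, pH 7.4. Ramps from +100 to −100 mV (100 ms) every 1 s from a 0 mV holding potential. Concentrations of 0.1–100 μM applied consecutively by perfusion. EC50 from currents at +80 mV.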

For Cc1nn2c(O)cc(C3CCN(C(=O)OCc4ccccc4)CC3)nc2c1-c1ccc(F)cc1, which inhibition [1] is on record?
Its inhibition is 13%.

What about the EC50 [2] of the same molecule?
The EC50 was 3.24 µM.

For Cc1nn2c(O)cc(C3CCN(C(=O)OCc4ccccc4)CC3)nc2c1-c1ccc(Cl)cc1, which EC50 [2] is on record?
The EC50 was 2.05 µM.

Which EC50 [2] does the source give for CCOC(=O)N1CCC(c2cc(O)n3nc(C)c(-c4ccc(F)cc4)c3n2)CC1 here?
The EC50 was 2.5 to 6.28 µM.

How did the inhibition [1] turn out when CCOC(=O)N1CCC(c2cc(O)n3nc(C)c(-c4ccc(C(F)(F)F)cc4)c3n2)CC1 was run?
The inhibition was 33%.

What about the EC50 [2] of the same molecule?
The EC50 was 0.89 µM.

Reference: ChEMBL document CHEMBL4014306, “Pyrazolopyrimidines as Potent Stimulators for Transient Receptor Potential Canonical 3/6/7 Channels” (J Med Chem, 2017)
